# CHRM5 antagonist = blocks acetylcholine activation of human M5 receptor | CHO-hM5 cells, Fluo-8 calcium fluorescence, ACh EC80 | P08912 | AID 624040 | inhibition, % at 3 µM | hit rate 0.59% among 360,000;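 active means inhibition above a per-plate cutoff, the mean of that plate's test compounds plus 3 SD, cut at about 27% in these data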;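 further: 0% = acetylcholine EC80 with DMSO and 100% = DMSO without agonist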
# Target sequence (P08912 whole entry, looked up): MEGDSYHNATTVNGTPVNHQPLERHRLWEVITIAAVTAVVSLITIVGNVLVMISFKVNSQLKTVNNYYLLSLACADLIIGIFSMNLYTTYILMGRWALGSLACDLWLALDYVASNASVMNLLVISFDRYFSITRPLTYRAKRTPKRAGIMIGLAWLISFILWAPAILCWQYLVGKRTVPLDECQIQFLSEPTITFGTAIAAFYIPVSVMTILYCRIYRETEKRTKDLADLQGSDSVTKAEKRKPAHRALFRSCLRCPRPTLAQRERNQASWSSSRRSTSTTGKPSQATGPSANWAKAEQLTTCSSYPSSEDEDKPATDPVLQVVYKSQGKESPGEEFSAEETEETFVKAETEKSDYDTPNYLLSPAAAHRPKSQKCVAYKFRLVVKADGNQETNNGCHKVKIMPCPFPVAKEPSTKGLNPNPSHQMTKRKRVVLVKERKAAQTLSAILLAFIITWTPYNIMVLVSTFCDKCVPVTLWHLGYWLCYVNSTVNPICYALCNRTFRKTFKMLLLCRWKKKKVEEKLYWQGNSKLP
# CHRM4 agonist = agonists of human muscarinic M4 receptor (CHRM4). CHO-K1 hM4/Gqi5, Fluo-8 calcium fluorescence; vehicle 0%, full acetylcholine response 100%. activation, % at 3 µM. hit rate 0.14% among 360,000. P08173. AID 624127;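 active means activation above the run mean over all test wells plus 3 SD, cut at about 32% in these data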;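 further: peak over basal fluorescence ratio per well then scaled between controls; 0% = DMSO wells and 100% = acetylcholine at EC100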
# CHRM5 agonist = CHRM5 agonism in calcium assay; P08912; CHO-K1 hM5 cells, Fluo-8 calcium fluorescence; 0% DMSO wells, 100% maximal acetylcholine response; activation, % at 3 µM; hit rate 0.19% among 360,000; AID 624037;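 active means activation above the run's mean over test compounds plus 3 SD, cut at about 23% in these data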;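 further: signal is peak over basal fluorescence ratio across the kinetic read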
# CHRM4 antagonist = antagonists of human muscarinic M4 receptor (CHRM4); hit rate 0.73% among 360,000; AID 624125; CHO-hM4 cells, ACh EC80, Fluo-8 calcium fluorescence; P08173; inhibition, % at 3 µM;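 active means inhibition above its plate's cutoff, the mean inhibition of sample wells plus 3 SD, cut at about 27% in these data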;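 further: 0% = acetylcholine EC80 with DMSO and 100% = DMSO without agonist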
# CHRM4 PAM = CHRM4 positive allosteric modulation; P08173; CHO-K1 hM4/Gqi5, Fluo-8 calcium fluorescence, ACh EC20; 0% = ACh EC20, 100% = maximal ACh; activation, % at 3 µM; hit rate 0.4% among 360,000; AID 624126;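 active means activation above its plate's cutoff, the mean activation of sample wells plus 3 SD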
# CHRM5 PAM = potentiates acetylcholine response at human M5 receptor; P08912; CHO-K1 hM5, Fluo-8 calcium, ACh EC20 PAM; 0% = ACh EC20, 100% = ACh EC100; activation, % at 3 µM; hit rate 0.3% among 360,000; AID 624038;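 active means activation above the run cutoff, the mean activation of all test compounds plus 3 SD, cut at about 18% in these data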
#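 Assay system: CHO-K1 hM5 cells. Also added: acetylcholine at EC20 concentration, added after compound. Dosing: 3 µM, single dose. Times: compound preincubation 140 s before EC20 acetylcholine addition. Signal: Fluo-8 calcium fluorescence. Measure: % activation relative to EC20 and EC100 ACh responses. Repeats: singlicate, one well per test compound.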
# Active calls of the source: *. The list is not random: actives were taken first. Their share in the collection is about 1.9%.
SMILES,CHRM5 antagonist,CHRM4 agonist,CHRM5 agonist,CHRM4 antagonist,CHRM4 PAM,CHRM5 PAM
C[C@@H]1CN(C(=O)c2ccc(OC3CCN(S(=O)(=O)N(C)C)CC3)cc2)C[C@H](C)O1,21.7,1.8,-3.2,6.2,-5.1,-8.0
O=C(CCN1C(=O)c2cccc3cccc(c23)C1=O)Nc1ccon1,-17.2,1.9,4.4,-2.4,3.4,9.5
Cc1cccc(C)c1-n1c(C)cc(/C=C2\NC(=O)NC2=O)c1C,-3.5,0.0,-2.4,1.0,35.5*,-0.1
CC(NC(=O)/C=C/c1ccccc1)c1ccccc1 (stereo not drawn),1.7,3.6,30.8*,-9.2,8.9,0.0
CSc1ccc(/C=C/C(=O)NC(=O)c2ccccc2O)cc1,5.6,8.8,6.9,-6.9,-8.6,-5.7
CCCOC(=O)C1=C(C)OC23OC(N)=C(C#N)C12C(=O)c1ccccc13 (stereo not drawn),6.8,0.2,-2.2,34.5*,-16.4,-12.2
Cc1ccc(NC(=S)NCc2cccnc2)cc1,-6.9,0.9,-2.7,1.1,15.9*,2.4
O=C1CC(N2CCN(C/C=C/c3ccccc3)CC2)C(=O)N1CCc1ccccc1 (stereo not drawn),6.7,20.5,3.1,21.2,-11.4,-24.0
CCOC(=O)N1CCN(C(=O)c2ccc(NC(=O)c3ccc(C)cc3)cc2)CC1,-23.0,-0.4,-0.9,-11.5,30.9*,5.0
O=S(=O)(c1cccc2nsnc12)N1CCCC1,-4.9,1.6,-0.5,-0.6,23.3,-5.7
O=c1c2ccccc2n2c(-c3cccc(Cl)c3)nnc2n1Cc1ccccc1,-2.3,3.0,0.9,-6.2,7.8,-3.1
O=C(CNC(=O)c1[nH]cnc1C(=O)NC(c1ccccc1)c1ccccc1)OCc1ccccc1,8.8,15.6,-2.2,18.0,-5.2,-21.6
COc1cc(/C=C(\NC(C)=O)C(=O)N2CCCCC2)ccc1OC(C)=O,0.2,0.2,-0.5,1.2,1.1,6.9
CC(C)Cn1c(N)c(C=O)c(=O)n(C)c1=O,2.2,-0.2,6.4,0.3,-2.2,18.1*
O=C(Cn1nnc(-c2ccccc2NC(=O)c2cccs2)n1)Nc1ccccc1,-0.2,1.6,-1.1,-11.4,4.5,20.9*
O=C1/C(=C/c2ccc3c(c2)OCO3)SC(=S)N1CCC(=O)N(CCO)c1ccccc1,66.7*,6.4,82.0*,-7.1,-0.7,-13.9
Cc1ccc(NC(=O)CCC(=O)NNC(=O)COc2ccc([N+](=O)[O-])cc2)cc1C,-2.0,1.5,0.6,-6.0,18.1*,6.0
CC(C)CCn1c2ccccc2c2cc(CC(N)=O)ccc21,6.4,1.0,-0.5,-3.1,8.8,-1.0
CCn1c(SCC(=O)NC2CC2)nnc1C(C)Oc1ccccc1 (stereo not drawn),1.6,0.8,-1.9,0.1,0.9,2.1
Cc1ccc(NC(=O)COC(=O)CCc2nc3ccccc3c(=O)[nH]2)c(Br)c1,-2.1,0.6,-4.5,-13.4,25.5*,1.2
O=C(/C=C/c1ccc(S(=O)(=O)NCc2ccco2)cc1)NCc1cccc(Cl)c1,32.4*,4.0,-9.3,4.3,-7.6,-18.5
Nn1c(SCC(=O)NNC(=O)c2ccccc2)nnc1-c1ccccc1F,1.2,3.2,3.5,-2.9,11.6,-0.2
Cc1ccc(S(=O)(=O)N2CCC(=O)N(CCOC(=O)Nc3cccc(Cl)c3)CC2)cc1,-86.0,9.7,12.4,-0.4,9.3,30.2*
COc1ccc(OC)c2c1C(=O)C(Cl)=C(Cl)C2=O,23.4,0.2,0.0,60.5*,-8.1,-1.4
CCN(CC)CCN1c2ccccc2Sc2ccccc21,99.1*,3.4,-7.4,89.0*,-17.8,-18.4
Cc1ccsc1C(=O)N1CCCCCC1(C)C(=O)NCC(C)C (stereo not drawn),0.0,0.9,1.0,-26.4,14.8,-1.0
Cc1sc2ncnc(N3CCN(CCOc4ccc(Cl)cc4)CC3)c2c1C,32.2*,12.1,2.9,11.3,0.2,-25.1

# Source: PubChem
